Data on 13 compounds can be found in ChEMBL document CHEMBL1125686, “(Benzoylphenyl)piperidines: a new class of immunomodulators” (1991).

Common to all, as to format: functional
What all share (set-up): unit not given here

For experiment [1], the system named is Mus musculus. Briefly: Maximal proliferation induced in the presence of the mitogen-Concanavalin A (stimulated blastogenesis) in mice cells dosed at 5 ug/mL. The procedure, abridged: (§1)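 Splenocytes from female DBA/2 mice, 6–9 weeks old; red cells lysed with cold 0.17 M NH₄Cl. Cells plated at 5 × 10⁶ cells/mL in RPMI 1640 with 5% FCS, with compound (5–80 μg/mL range) and Con A, PWM or PHA at a batch-optimized concentration. Cultured 72 h at 37 °C, 5% CO₂, with [³H]thymidine for the final 24 h, read by scintillation. Triplicate wells; mean ± SD of three cultures.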

In experiment [2] the test system is Mus musculus. The experiment in a line: Proliferation induced by the mitogen alone-Concanavalin A (control blastogenesis), in mice cells dosed at 5 ug/mL. The procedure, abridged: as §1
For experiment [3], the species on record is Mus musculus. Briefly: Maximal proliferation induced in the presence of the mitogen-PHA ( stimulated blastogenesis) in Mice cells at a dose of 5 ug/mL. The procedure, abridged:
as §1

The species named for experiment [4] is Mus musculus. Briefly: Proliferation induced by the mitogen alone-PHA (control blastogenesis), in Mice cells at a dose of 5 ug/mL. The procedure, abridged:
as §1

Experiment [5] is filed under the species Mus musculus. Briefly: Proliferation induced by the mitogen alone-PWM (control blastogenesis), in Mice cells at a dose of 10 ug/mL. The procedure, abridged:
as §1

Experiment [6] is filed under the species Mus musculus. The experiment in a line: Maximal proliferation induced in the presence of the mitogen-PWM ( stimulated blastogenesis) in Mice cells at a dose of 10 ug/mL. The procedure, abridged:
as §1

Each structure is given as a SMILES string.

Take `CC(C)(C)C1CCN(c2ccc(N)cc2C(=O)c2ccc(Cl)cc2)CC1`: the Proliferative response was determined as 31.9 in the experiment on Mus musculus [1]; 30.5 with Mus musculus [2]; 55 in the experiment filed under Mus musculus [3]; 59.1 in the experiment filed under Mus musculus [4]; 114.8 in the experiment listed under Mus musculus [5]; 137.5 in the experiment listed under Mus musculus [6].

As to `COc1ccc(C(=O)c2ccccc2N2CCC(C)CC2)cc1`, the Proliferative response in the experiment with Mus musculus [1] amounted to 165; with Mus musculus [2] it was 127.5; in the experiment listed under Mus musculus [5], 20.8; in the experiment listed under Mus musculus [6], 15.5.

With `CNc1ccc(N2CCC(C)CC2)c(C(=O)c2ccc(Cl)cc2)c1`, the Proliferative response with Mus musculus [1] amounted to 21.3; in the experiment on Mus musculus [2], 18.2; in the experiment listed under Mus musculus [5], 20.3; in the experiment listed under Mus musculus [6], 19.5.

For the compound `CC1CCN(c2ccc(N)cc2C(=O)c2cccc(Cl)c2)CC1`, the Proliferative response in the experiment with Mus musculus [1] was determined as 343.8; in the experiment with Mus musculus [2] it was 316; in the experiment listed under Mus musculus [3], 40.9; in the experiment listed under Mus musculus [4], 40.2; in the experiment listed under Mus musculus [5] it was 102.8; in the experiment listed under Mus musculus [6], 105.

Regarding `Nc1ccc(N2CCC(Cc3ccccc3)CC2)c(C(=O)c2ccc(Cl)cc2)c1`, the Proliferative response in the experiment on Mus musculus [1] came out at 308; with Mus musculus [2] it was 328; in the experiment filed under Mus musculus [3], 35.1; in the experiment filed under Mus musculus [4], 27.4; in the experiment listed under Mus musculus [5] it was 108.2; in the experiment filed under Mus musculus [6], 79.5.

Consider `CC1CCN(c2ccccc2C(=O)c2ccccc2)CC1`, for which the Proliferative response in the experiment with Mus musculus [1] was 9; in the experiment with Mus musculus [2], 13.6; in the experiment filed under Mus musculus [5] it was 15.1; in the experiment filed under Mus musculus [6] it was 24.7.

In the case of `CC1CCN(c2ccc(N)cc2C(=O)c2ccc(Cl)cc2Cl)CC1`, the Proliferative response worked out at 246.2 in the experiment with Mus musculus [1]; 280 with Mus musculus [2]; 46.4 in the experiment listed under Mus musculus [3]; 46.7 in the experiment filed under Mus musculus [4]; 105.5 in the experiment listed under Mus musculus [5]; 115.9 in the experiment listed under Mus musculus [6].

Turning to `CC1CCN(c2ccc(N)cc2C(=O)c2cccc(C(F)(F)F)c2)CC1`, the Proliferative response in the experiment with Mus musculus [1] amounted to 297.7; in the experiment on Mus musculus [2], 332; in the experiment listed under Mus musculus [3], 36; in the experiment listed under Mus musculus [4], 34.3; in the experiment listed under Mus musculus [5], 79; in the experiment listed under Mus musculus [6] it was 79.9.

With `COc1ccc(C(=O)c2cc(N)ccc2N2CCC(C)CC2)cc1`, the Proliferative response in the experiment on Mus musculus [1] stood at 363.6; in the experiment on Mus musculus [2] it was 322.1; in the experiment filed under Mus musculus [3] it was 54.3; in the experiment listed under Mus musculus [4], 36.3; in the experiment listed under Mus musculus [5] it was 103.3; in the experiment listed under Mus musculus [6], 121.8.

Consider `CC1CCCN(c2ccc(N(C)C)cc2C(=O)c2ccc(Cl)cc2)C1` (stereo not drawn), for which the Proliferative response is on record as 14.9 in the experiment with Mus musculus [1], 17.6 in the experiment on Mus musculus [2], 21.4 in the experiment listed under Mus musculus [5] and 18.6 in the experiment filed under Mus musculus [6].

Consider `Nc1ccc(N2CCCCC2)c(C(=O)c2ccc(Cl)cc2)c1`, for which the Proliferative response in the experiment on Mus musculus [1] amounted to 21.3; in the experiment with Mus musculus [2] it was 24.6; in the experiment filed under Mus musculus [5], 47.7; in the experiment filed under Mus musculus [6] it was 44.8.

For `Nc1ccc(N2CCC(O)CC2)c(C(=O)c2ccc(Cl)cc2)c1`, the Proliferative response in the experiment with Mus musculus [1] is 281.1; in the experiment with Mus musculus [2], 374.8; in the experiment filed under Mus musculus [3], 52.6; in the experiment listed under Mus musculus [4], 45; in the experiment listed under Mus musculus [5], 107.9; in the experiment listed under Mus musculus [6] it was 88.7.

For the compound `Cc1cccc(C(=O)c2cc(N)ccc2N2CCC(C)CC2)c1`, the Proliferative response in the experiment with Mus musculus [1] was 414.1; in the experiment with Mus musculus [2] it was 389.9; in the experiment listed under Mus musculus [3] it was 62.4; in the experiment listed under Mus musculus [4] it was 47.9; in the experiment filed under Mus musculus [5] it was 98.8; in the experiment listed under Mus musculus [6] it was 135.9.
